Results as given in the EternaBench riboswitch data.

Key:
[1] = system: MS2 coat protein; assay: apparent Kd, MS2 coat protein; higher = weaker binding; RNA-MaP array; theophylline 2 mM where present
In short: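 Designs were transcribed by stalled E. coli RNA polymerase on Illumina sequencing-chip clusters. They were titrated with SNAP-549-labelled MS2 coat protein from 0.7 or 1.5 nM, doubling to 3 µM, in 100 mM Tris-HCl pH 7.5, 80 mM KCl, 4 mM MgCl2, BSA, DTT, yeast tRNA and Tween-20, without and then with constant ligand. The apparent Kd is the median of filtered per-cluster fits after normalisation of green signal to red-channel RNA signal and control-cluster median Fmax.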

[2] = system: MS2 coat protein; assay: apparent Kd, MS2 coat protein; higher = weaker binding; RNA-MaP array
In short: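 Apparent Kd values come from the median of binding-curve fits to single clusters. To obtain them, designed RNAs transcribed on an Illumina sequencing chip from sequenced DNA templates were incubated at room temperature with fluorescently labeled MS2 coat protein at 1.5 nM to 3 μM, with or without input ligand, for 0.8–1.5 h at the lowest and 10–20 min at the highest concentrations. Designs measured on fewer than 10 clusters were excluded.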

[3] = designed as: OFF switch for theophylline, no ligand
[4] = ligand present: theophylline, designed as: OFF switch for theophylline
[5] = designed as: ON switch for theophylline, no ligand
[6] = ligand present: theophylline, designed as: ON switch for theophylline
[7] = designed as: OFF switch for flavin mononucleotide, no ligand
[8] = ligand present: flavin mononucleotide, designed as: OFF switch for flavin mononucleotide
[9] = designed as: ON switch for tryptophan, no ligand
[10] = ligand present: tryptophan, designed as: ON switch for tryptophan
[11] = designed as: ON switch for flavin mononucleotide, no ligand
[12] = ligand present: flavin mononucleotide, designed as: ON switch for flavin mononucleotide

Sequence | apparent Kd [2, 7] | apparent Kd [2, 8] | further results
AAACGUUGCUGCGAUACCAGACAUGAGGAUCACCCAUGUACCAAGGUAAGAAAAUAACAUGUCCCUUGGCAGCGCAGCAACGAAA | – | – | apparent Kd [1, 3]: 15.4 nM; apparent Kd [1, 4]: 412 nM
AACAUGAGGAUCACCCAUGUGUCCCUUGAUACCAGUCCCAUGUGAGACCCUUGGCAGCAAACAUGAGGAUCACCCAUGUCCCAUG | – | – | apparent Kd [1, 5]: 102 nM; apparent Kd [1, 6]: 142 nM
AAGACAUGAGGAUCACCCAUGUGGAGGGAUACCAGCCUGUGUGUGGGCCCUUGGCAGCUUAAAUUUAAUUUAAUUAAAUAAAUUU | – | – | apparent Kd [1, 5]: 34.7 nM; apparent Kd [1, 6]: 36.1 nM
AAGCUGACAAGAAGGUGUUCCUAAGCUGAUACCAGCCUGGAAACAGGCCCUUGGCAGCAGCACAUGAGGAUCACCCAUGUAAUAA | – | – | apparent Kd [1, 3]: 118 nM; apparent Kd [1, 4]: 79.2 nM
AAUAACAUGAGGAUCACCCAUGUAAAAGAUACCAGAUGCAUGAUGAUCCCUUGGCAGCUUAAACGCGAUUGAUUACAAUCGCGAA | – | – | apparent Kd [1, 5]: 34.4 nM; apparent Kd [1, 6]: 91.8 nM
GGUUCAUCGUCGGCCGCCACUCACAUGAGGUGGAGCUGUAAACAUGAGGAUCACCCAUGUUGUUAGAGGACCGGGACGUGACGGC | – | – | apparent Kd ([2]; designed as: OFF switch for tryptophan, no ligand): 33.8 nM; apparent Kd ([2]; ligand present: tryptophan, designed as: OFF switch for tryptophan): 36.7 nM
GGUUGACAUGAGGAUCACCCAUGUGAGGAUAUAACAAGUGGGAGCUCUCCAUGAAAAGUUAGAAGGCACUUGGU | 61.8 nM | 52.9 nM | –
GUACACAUGAGGAUCACCCAUGUACUGGUACGAGGACCGGUACGGCCGCCACUCGCCGAGAUUCAUAACACAUCAGAAAGCUCAC | – | – | apparent Kd [2, 9]: 17.6 nM; apparent Kd [2, 10]: 15.6 nM
GUACAUAUAGAGAAGGGUGAGUAUAUCAGCCUCACAGGAUAUCUGAUGAGUGACAUGAGGAUCACCCAUGUGGUUGUCGGUAGG | 214 nM | 102 nM | –
GUAUACAUGAGGAUCACCCAUGUCGUUCUCUUGAGAUGAACAGAGGAUAUGUGAGUAAUAGCGUGACAGAAGGCUGGACAUGAU | 27.7 nM | 16.9 nM | –
GUAUGGGCUGUAAGGAUAUCUAAGCCGGUUGUGGCAGAGAAGGUACAUGAGGAUCACCCAUGUGGACUUGGGUC | 13.9 nM | 15.7 nM | –
GUGGCAGGUGUCAGCCACAUGAGGAUCACCCAUGUUACUGAUCAGGAUAUUCGUGUGCGUCGCCGGAAGAAGGGAUUUGGACAU | 123 nM | 64.1 nM | –
GUGUUCACUGCAGGAUAUGUACAUGAGGAUCACCCAUGUUGAAACGGCUGGAAUCGGCAGAUGAAACAGAAGGGCAUGAAAAUU | – | – | apparent Kd [2, 11]: 12.8 nM; apparent Kd [2, 12]: 9.09 nM
GUUAAAGAACGAGGAUAUAUUUGGUGAGGAGUACACAUGAGGAUCACCCAUGUCCAUCCUAUUCCAUAGAAGGCGUAGAGUUUU | – | – | apparent Kd [2, 11]: 6.71 nM; apparent Kd [2, 12]: 6.95 nM
GUUAGCACUUAAGGAUAUUGGAAGCGCGUCGUCCAAGAAGGUAAGUUCUUCGUCGACAUGAGGAUCACCCAUGUCAUGCAUGGC | 16.5 nM | 11.8 nM | –
GUUAGUUGUGAGGAUAUUCAGAGAUCUCGAUCAGAAGAAGGCACUACAUGAGGAUCACCCAUGUAGAUUCUUAU | 5.25 nM | 8.88 nM | –
GUUGAGGUGGUAGGAUAUAGUUUACACAUGAGGAUCACCCAUGUAUUCUAGACUUCAAGCCUCACCUAGAAGGACCCGUGCAAA | 4.91 nM | 4.75 nM | –
UAAGAAUCAGGAUAUACAGAAAGAUCAACAAAGAGCCAUAAACAUGAGGAUCACCCAUGUAGAAGGGAACAAAU | 8.14 nM | 7.77 nM | –
UACAUGAGGAUCACCCAUGUCAAACCGUUCUAGGACUAGGUAAGAAGGGUCAUCCUACAAUGUUGACAGGAUAUUACGUAGCUG | – | – | apparent Kd [2, 11]: 348 nM; apparent Kd [2, 12]: 71.3 nM
UAGAUAUGAGGAUAUACAUGAGGAUCACCCAUGUGGUUAUCAAACGACAUGACAUUUAGUAGAAGGCAAACAUC | 23.5 nM | 21 nM | –
UAGCCUCUUAGAGGAUAUUCAUAAGCACGCAAUGAAGAAGGCUAGGACAAGUGGGACAUGAGGAUCACCCAUGUGGGAAUAUGU | 43.3 nM | 36.8 nM | –
UAGGAUAACACAGGAUAUACCCUUGUCGUCGGUUCUAAAUUACAUGAGGAUCACCCAUGUCUAAGGUAGAAGGGUGUUUGCGGU | 31.6 nM | 29.6 nM | –
UAGGGUCUGUCGCGACAUGAGGAUCACCCAUGUGCUUAGUCAAGAAGGGCGGACAUGCAAAACCCGCAGGAUAUUGUAUGCACU | 254 nM | 59.5 nM | –
UAGUCGUGGGCAGGAUAUCACUUUAUGCCAAUAUGAGAAGGGCCGGUGACAAGGCGGGCGACCACAUGAGGAUCACCCAUGUAC | 79.6 nM | 47.9 nM | –
UAUCGCGCGGCGGCCGCCACUAAUGGCAGAUCUGUCGACUAACAUGAGGAUCACCCAUGUCUAACUAGGACCGGGCCCAAGUUGU | – | – | apparent Kd [2, 9]: 47.5 nM; apparent Kd [2, 10]: 40.2 nM
UAUCUACUAUGAGGAUAUCGACAAUGGAUGAACAUGAGGAUCACCCAUGUAACUCAUGGUCCCUUCGAGAAGGCAUGCUAUAAC | 55 nM | 59.5 nM | –

Sequence | apparent Kd [2, 7] | apparent Kd [2, 8] | further results
UCAAUACAGUCGGCCGCCACUGUAACCAAACCUACAUACCAACAUGAGGAUCACCCAUGUUUAUACAGGACCGGGACCUCUAUGA | – | – | apparent Kd [2, 9]: 36.6 nM; apparent Kd [2, 10]: 28.5 nM
UCAAUCACACAUGAGGAUCACCCAUGUGAUAAUCAUGACUCAAGAAGGCAUGUGCAACUUGUUAAUGAGGAUAUUGGAGUAAUG | 31.9 nM | 22.3 nM | –
UCACGGUCAGGAUAUCCUACCUUAGGGCAACCAUGGUAAACGGAGAAGGGACAUGAGGAUCACCCAUGUACAGC | 12.9 nM | 26.8 nM | –
UCAGGUCCGAAGAAGGCGAAGCAACAUUACUAUCGAGGAUAUUCUACAUGAGGAUCACCCAUGUCACCAUCGAUGACAGAGAAU | 7.65 nM | 7.93 nM | –
UCAGUGUCAGGAUAUUCUAACGAGGGUAGUGCGCCCUUUGUGAAGAAGGGACAUGAGGAUCACCCAUGUACUUG | 51.2 nM | 125 nM | –
UCAUCACAUGAGGAUCACCCAUGUCGUAGGUGAUCAGGAUAUGCCUAUGCCUCCAUGGCGGCAGAAGGGAUGCGGG | – | – | apparent Kd [2, 11]: 795 nM; apparent Kd [2, 12]: 603 nM
UCCAGACAUGAGGAUCACCCAUGUUGUGAUACCAGAACCGUGGAGUUCCCUUGGCAGCACUAAGAAGUUCCUGGAUCAGCUAGCG | – | – | apparent Kd [2, 5]: 27.6 nM; apparent Kd [2, 6]: 32.8 nM
UCCUACAAAGUCAGGAUAUUCGCACAGUCACGAGGGAAGAAGGGACAUGAGGAUCACCCAUGUAUUUACGCGUA | 20.4 nM | 27.2 nM | –
UCGGCACAUGAGGAUCACCCAUGUAAGGAUAUACGAAGCUUGCAGUCGCUGUUAUUUGGUAGAAGGUACCCUCG | 14.5 nM | 12.5 nM | –
UCGGGUAAGCAGAAGGCACUAGAUUCUCUUUCAGCGAUAUAACAUGAGGAUCACCCAUGUAGAGGUGAGGAUAUGCAGAAACGC | – | – | apparent Kd [2, 11]: 169 nM; apparent Kd [2, 12]: 83.9 nM
UCUAGAUCAUCGUGACAUGAGGAUCACCCAUGUCUGCGGGCAAGAAGGUGGUCGUUGUCUAACACCAAGGAUAUUGAGGGAGGU | – | – | apparent Kd [2, 11]: 51.5 nM; apparent Kd [2, 12]: 30.4 nM
UCUAUGCUAACAGGAUAUCGCGGCACGAUGCUUCGAGAAGGGUUAACAUGAGGAUCACCCAUGUGUGUCCUACGGAGACCGCGC | 9.01 nM | 11.8 nM | –
UCUCAAAUAAAUAUCAUACAUGAGGAUCACCCAUGUCACCGAUAGGAUAUGCGCGUUUCCCACCUGCAGAAGGAUCAAACUGUA | – | – | apparent Kd [2, 11]: 15.4 nM; apparent Kd [2, 12]: 13.4 nM
UGAACCGGAAAGAAGGCCUUGCUUUAACGUACAGGAGGAUAUUUCCUAUUUGUGAGCCUUGACAUGAGGAUCACCCAUGUAUCG | 479 nM | 116 nM | –
UGAGACAGAGGAUAUACAAAAGGGAAACGAGCACAGAGGAAACAUGAGGAUCACCCAUGUAGAAGGCUGAACAG | 6.99 nM | 19 nM | –
UGGAAAUGAAUAGGAUAUCAGUGUUGUCUAUAACAUGAGGAUCACCCAUGUUUCCAUUGGCCUCGUGAGAAGGAUUCUAGUAUU | – | – | apparent Kd [2, 11]: 81.6 nM; apparent Kd [2, 12]: 22.3 nM
UGGAAGUAAGGAUAUCCGCGCGCGGGUUUUGCGCACGCACUGGAGAAGGUACAUGAGGAUCACCCAUGUUCGUC | 9.85 nM | 9.59 nM | –
UGGAUUCGACAAGGAUAUGGUAGUCAUAGCACAUGAGGAUCACCCAUGUUAAAGCAAAACAAAGUCCAGAAGGUGUAAGUACGG | – | – | apparent Kd [2, 11]: 11.7 nM; apparent Kd [2, 12]: 9.43 nM
UGUAGCCGCGAGAAGGUAAGCUAAGGAUGUGGUAUCAACGACUACAUGAGGAUCACCCAUGUGCUUAAGGAUAUCGAGGUGGAG | – | – | apparent Kd [2, 11]: 62.5 nM; apparent Kd [2, 12]: 104 nM
UUAUUGGUAGGAUAUACAUGAGGAUCACCCAUGUGUCACGCAAAUUAGUAUGUCAAAUGUAGAAGGACCAAAUA | 20.5 nM | 30.2 nM | –
UUCCACCUAAAGCGUUGCCCUCGUGAUGAUACCAGUUUCAGCGGUAACCCUUGGCAGCAUCGGACAUGAGGAUCACCCAUGUGGA | – | – | apparent Kd [2, 3]: 106 nM; apparent Kd [2, 4]: 213 nM
UUCGACAGCGUGAGGAUAUCUACAUCGGGUAGGUGAGAGAAGGCACAUGAGGAUCACCCAUGUUCUGAAGAGCA | 16 nM | 19.9 nM | –
UUGAUCUGACGAGGAUAUAUCAUAACACCUUUGAUAGAAGGCGUGAUCGACAUGAGGAUCACCCAUGUGCGUGACUUUGGUAGU | – | – | apparent Kd [2, 11]: 11.6 nM; apparent Kd [2, 12]: 10.8 nM
UUUAGACCUCAACAUGAGGAUCACCCAUGUAAAUCUCUAUCGAGAAGGAAGGAAGGAACCUUGUCUUAGGAUAUCGACAAUUUC | – | – | apparent Kd [2, 11]: 101 nM; apparent Kd [2, 12]: 71.7 nM
UUUAGACGGCAGAAGGCGGGCUCGCGCGGUGUACAUGAGGAUCACCCAUGUGUUUGCCAUCUACCCGAGGAUAUGCAGUGAUGG | – | – | apparent Kd [2, 11]: 39.4 nM; apparent Kd [2, 12]: 13.2 nM
UUUCUCAAUGUCAGGAUAUAGAUUUGACAUCCUCACUAGAAGGGACAUGAGGAUCACCCAUGUGUCAAUGCGGC | – | 17.6 nM | –
